Screens (PubChem BioAssay)
The list is not random: actives were taken first. Their share in the collection is about 3.6%.
Hsp70 activator = Hsp70 transcriptional activators, primary screen, cell-based, HeLa, Hsp70 promoter luciferase, luminescence, 10 µM; HeLa Hsp70 promoter luciferase reporter; scaled: vehicle 0, proteasome-inhibitor control 100%; activation, % at 10 µM; 200,000 tested, 0.04% active;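 active = activation above the mean across all tested compounds plus 3 SD, cutoff set per campaign, cut at about 5.5% in these data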;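 also: 100% = MG132 at 30 µM as the positive control and 0% = DMSO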
AHR act = AHR activators, primary screen, cell-based, luminescence, luciferase reporter, human | Aryl hydrocarbon receptor (Homo sapiens), P35869 | AHR-responsive luciferase reporter cells | activation, % at 5 µM | 320,000 tested, 2.5% active; in the data active = activation above about 47%;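 also: 0% = vehicle wells and 100% = reference agonist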
PolyA inh = polyadenylation inhibitors in yeast reporter cells, primary screen, luminescence, S. cerevisiae; S. cerevisiae SKY197-pL101 polyadenylation reporter, beta-gal luminescence; efflux-impaired pdr1/pdr3 knockout yeast; score 100 = 6 SD above DMSO; activity score, % at 12 µM; 300,000 tested, 0.02% active;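 active = lowest replicate activity score at least 50, where 100 means six control SD above control mean; inconclusive = lowest score under 50 but half or more replicates reach 50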;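 also: yeast exposed to compound for 9 h at 30 °C; higher score means more reporter readthrough which indicates perturbed polyadenylation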
HSF1 inhib = HSF1 inhibitors in luciferase reporter cells, primary screen, cell-based, NIH3T3, luminescence. NIH3T3-HGL HSE-luciferase, MG132-induced, luminescence 8 h; hits give low values. activity change, negative = inhibition, % at 7.5 µM (by protocol). 300,000 tested, 0.77% active;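 active = more than half of replicate wells show activity change below -50%, luminescence cut by over half; inconclusive = some wells, but at most half, below -50%; inactive = no replicate well below -50%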;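 also: luciferase reports HSF-1 transcriptional activity via heat shock element; 0% = median of DMSO wells and -100% = zero luminescence signal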
STAT3 act = IL-6 driven STAT3 reporter potentiators, primary screen, U3A cells, luciferase, luminescence, MLSCN library. 190,000 tested, 0.91% active. IL-6 STAT3-luciferase reporter; 100% = signal with IL-6 EC80 alone. activation (% of control), % at 5.6 µM;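 active = activation above the screen-wide mean of compound activation plus 3 SD, cut at about 130% in these data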;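 also: 0% = background luminescence of wells with medium and substrate only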
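Material: STAT3-luciferase reporter U3A cells. Controls: IL-6-treated wells, 100% activation. Read-out: % activation versus median of IL-6-stimulated wells. Probe or stimulus: IL-6 stimulus at 33 ng/mL final. Timing: compound 1 h, then IL-6 6 h at 37 °C. Signal: reporter luminescence signal.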
PERK inhibitor = block of dimerizer-induced PERK translation repression, primary screen, PERK inhibitor project, CHO PERK-DD cells, SEAP luminescence, HTS; Eukaryotic translation initiation factor 2-alpha kinase 3 (Homo sapiens), Q9NZJ5; CHO PERK-DD fusion, SEAP luminescence translation reporter; inhibition, % at 5.6 µM; 220,000 tested, 0.17% active; AID 1416, 2008;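 active = inhibition above the mean inhibition of all tested compounds plus 3 SD, set separately per screening campaign, cut at about 2.9% in these data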;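 also: PERK kinase domain activated by AP20187 dimerizer at 100 nM; 0% = DMSO with dimerizer and 100% = rapamycin at 8.4 µM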
Target sequence (Q9NZJ5 whole entry, looked up, the tested form may be a part): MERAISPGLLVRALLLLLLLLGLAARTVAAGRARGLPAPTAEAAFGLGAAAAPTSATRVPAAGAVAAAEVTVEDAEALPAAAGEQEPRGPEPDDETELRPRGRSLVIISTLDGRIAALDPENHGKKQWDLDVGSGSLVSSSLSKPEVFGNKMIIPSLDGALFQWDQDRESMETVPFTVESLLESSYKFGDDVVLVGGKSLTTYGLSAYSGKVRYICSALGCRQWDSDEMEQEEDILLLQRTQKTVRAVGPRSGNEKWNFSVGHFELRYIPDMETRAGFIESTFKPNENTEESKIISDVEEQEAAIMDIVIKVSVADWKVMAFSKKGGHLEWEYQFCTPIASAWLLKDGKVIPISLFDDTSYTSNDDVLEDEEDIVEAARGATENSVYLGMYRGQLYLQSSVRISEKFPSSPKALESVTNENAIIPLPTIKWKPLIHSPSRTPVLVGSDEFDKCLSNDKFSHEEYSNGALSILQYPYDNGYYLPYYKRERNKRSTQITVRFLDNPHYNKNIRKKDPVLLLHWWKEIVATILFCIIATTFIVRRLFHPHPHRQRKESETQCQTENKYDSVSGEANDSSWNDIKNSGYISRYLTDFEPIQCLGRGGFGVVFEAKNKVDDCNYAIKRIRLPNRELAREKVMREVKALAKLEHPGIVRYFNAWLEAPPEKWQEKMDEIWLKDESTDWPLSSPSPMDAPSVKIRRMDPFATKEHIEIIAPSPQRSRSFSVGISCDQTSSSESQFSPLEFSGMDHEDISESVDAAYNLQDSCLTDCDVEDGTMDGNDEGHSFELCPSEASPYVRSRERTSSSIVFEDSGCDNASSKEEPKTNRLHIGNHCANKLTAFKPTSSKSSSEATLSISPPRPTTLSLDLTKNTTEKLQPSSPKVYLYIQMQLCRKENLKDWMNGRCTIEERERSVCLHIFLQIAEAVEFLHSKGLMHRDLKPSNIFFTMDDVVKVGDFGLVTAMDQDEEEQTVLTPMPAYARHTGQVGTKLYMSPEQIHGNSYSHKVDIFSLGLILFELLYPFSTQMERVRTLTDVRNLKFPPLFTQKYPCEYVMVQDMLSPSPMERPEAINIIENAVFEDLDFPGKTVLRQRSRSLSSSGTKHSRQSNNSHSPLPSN
AHR act confirm = AHR activators, confirmation, cell-based, luminescence, luciferase reporter, human; AID 2845, 2010; human cells, AHR-responsive luciferase reporter; activation, % at 9 µM; shares compounds with AHR act; 2,300 tested, 87% active; in the data active = activation above about 49%;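 also: HepG2 hepatoma cells carrying a DRE-driven firefly luciferase reporter; 0% = vehicle wells and 100% = reference agonist wells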
PXR act counter = human PXR activators, counter-screen for AHR activator project, cell-based, luciferase luminescence; cell-based PXR reporter; AID 434939, 2010; activation, % at 11.6 µM; 2,300 tested, 88% active; shares compounds with AHR act; in the data active = activation above about 11%;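 also: human hepatoma DPX-2 cells expressing full-length human PXR; 0% = DMSO and 100% = reference agonist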
Active calls of the source: *; ? = inconclusive; · = no result shown.

SMILES | Hsp70 activator | AHR act | PolyA inh | HSF1 inhib | STAT3 act | PERK inhibitor | AHR act confirm | PXR act counter
CCO[C@@H]1OC(C(=O)N2CCOCC2)=C[C@H](C(C)(C)C)[C@H]1CCCO | · | 4 | -14 | 1 | · | · | · | ·
CN(/C=C1/C(=O)CNC1=O)CCO | 0 | 1 | 11 | -7 | 103 | 1 | · | ·
COc1ccccc1C(=O)NNC(=O)c1ccccc1 | · | 42 | 8 | 16 | · | · | · | ·
COc1ccc(CNC(=O)CCCNC(=O)c2ccc(Cl)cc2)cc1OC | · | 3 | -11 | -44 | · | · | · | ·
Cc1ccc2c(c1)Oc1ccc([N+](=O)[O-])cc1C(=O)N2 | 0 | 88* | -3 | -4 | 129 | 0 | 82* | 68*
C/C(=C1/C(=O)N(c2ccc([N+](=O)[O-])cc2)N=C1c1ccccc1)N(C)C | 0 | 87* | · | · | 101 | 0 | 37 | 29*
Cc1cccc(N2C(=O)CN=C2Nc2nc(C)cc(C)n2)c1 | 0 | 92* | 8 | 1 | 96 | -1 | 82* | 25*
Cc1ccc(-c2nc3cccnc3s2)cc1NS(C)(=O)=O | 0 | 142* | 1 | 7 | · | 1 | 121* | 37*
COc1ccc(S(=O)(=O)N2CC(O)CC2C(=O)Nc2cccnc2)cc1 (stereo unspecified) | · | -3 | 2 | 3 | · | 0 | · | ·
COc1ccc(NC(C)(C)c2nnnn2-c2c(C)cccc2C)cc1 | · | 4 | -6 | -5 | · | 2 | · | ·
c1cc(-c2cccs2)nc(-c2cccs2)c1 | 0 | 96* | -5 | 11 | 87 | 1 | 84* | 16*
COc1ccc(/C=C/c2nc(-c3ccccc3O)n[nH]2)cc1 | 0 | 94* | 4 | -12 | 99 | 1 | 46 | 6
COc1ccc(-c2cc(C(F)(F)F)n3nc(C)cc3n2)cc1 | 0 | 13 | -21 | -1 | 96 | 1 | · | ·
O=C(C[n+]1ccc(C(=O)NCCCO)cc1)c1cccc(Br)c1 | · | -1 | -1 | 1 | · | 2 | · | ·
CCCCN(C(=O)CC1OC(=O)c2ccccc21)c1c(N)n(CCCC)c(=O)[nH]c1=O (stereo unspecified) | · | 3 | 0 | 5 | · | · | · | ·
Cc1nn(-c2ccccc2)c(Cl)c1/C=N/N1CCN(c2ccccn2)CC1 | 0 | 161* | -3 | 5 | 87 | 0 | 4 | 27*
CCCc1c(O)nc(SCC(=O)N2CCCCC2)[nH]c1=O | · | 3 | -7 | -4 | · | · | · | ·
COC(=O)c1ccc(C(=O)OC)c(NC(=S)N2CCN(C(=O)C3CCCO3)CC2)c1 (stereo unspecified) | · | -1 | -7 | -28 | · | -1 | · | ·
CC(=O)n1c2ccccc2c2c1c1ccccc1n2C | 0 | 109* | -27 | -5 | 106 | 0 | 113* | 22*
O=C(O)c1cc(S(=O)(=O)Nc2ccc3cn[nH]c3c2)ccc1Cl | · | 26 | · | · | · | · | · | ·
CCOc1ccc(OCCOCCOc2c(Cl)cccc2Cl)cc1 | 0 | 6 | 3 | 0 | 105 | 2 | · | ·
COc1ccc2nnc(-c3ccc(C(F)(F)F)cc3)n2n1 | · | 81* | 1 | -89* | · | 0 | 105* | 18*
CCNC(=S)/N=C(/Nc1ccccc1)Nc1nc(C)cc(C)n1 | · | 80* | -12 | 10 | · | -2 | 113* | 64*
CCc1ccc(NC(=O)c2ccc3nc(N)sc3c2)cc1 | 0 | 99* | 6 | 9 | 106 | 0 | 51* | 18*
CCn1c2ccccc2c2cc(NC(=O)c3cccc([N+](=O)[O-])c3C)ccc21 | 0 | 113* | -21 | 2 | 108 | 0 | 87* | 55*
SMILES | Hsp70 activator | AHR act | PolyA inh | HSF1 inhib | STAT3 act | PERK inhibitor | AHR act confirm | PXR act counter
Fc1cc(Br)ccc1Nc1nc2ccccc2n2nnnc12 | 0 | 131* | 9 | 2 | 95 | 1 | 125* | 28*
Cc1nc(C)n(CCNS(=O)(=O)c2ccc(C)c(C)c2)n1 | · | -3 | 10 | -6 | · | · | · | ·
CN(Cc1ccon1)C(=O)C1CCC(=O)N(Cc2ccc(Cl)cc2)C1 (stereo unspecified) | · | -5 | -2 | -1 | · | · | · | ·
O=C(CCl)Nc1cccc(-c2cnc3ccccc3n2)c1 | 0 | 118* | -24 | -16 | 72 | 0 | 29 | 9
CCC1(c2ccc(Cl)cc2)NC(=S)N(c2ccccc2)N1 (stereo unspecified) | 0 | 80* | -11 | 56 | 101 | -1 | 82* | 12*
COc1ccc(Cl)cc1NC(=O)C(OC)c1ccccc1 (stereo unspecified) | 0 | 101* | 11 | -2 | 96 | -1 | 97* | 47*
O=C(Nc1ccc(Br)cc1)c1ccc(Br)c(S(=O)(=O)Nc2cccnc2)c1 | 0 | 98* | 2 | -1 | 100 | 0 | 56* | 6
O=C(CNC(=O)c1ccc([N+](=O)[O-])cc1)c1ccccc1 | 0 | -5 | 17 | -5 | 99 | 0 | · | ·
O=C(Cn1c(=O)c2cccn2c2ccccc21)NCCc1ccccc1 | · | 10 | 9 | -6 | · | · | · | ·
COc1ccc(C(=O)Nc2ccccc2C(=O)Nc2cccc(C)n2)cc1 | · | 25 | 7 | 15 | · | · | · | ·
CCOc1ccccc1NC(=S)Nc1ncccc1C | 0 | 122* | -11 | -5 | 96 | 0 | 81* | 52*
CC1Oc2ccccc2OC1C(=O)Nc1nccs1 (stereo unspecified) | · | 80* | 19 | -3 | · | · | 105* | 10*
COc1cc(NC(=O)C(C)Oc2ccccc2)c(OC)cc1NC(=O)c1ccccc1 (stereo unspecified) | · | 82* | 8 | 4 | · | · | 100* | 14*
Cc1ccc(C)c(NC(=O)c2cc[n+](C)cc2)c1 | · | 0 | -1 | -2 | · | · | · | ·
Cc1ocnc1C(=O)Nc1ccc(Cl)cc1 | 0 | 104* | 11 | 24 | 97 | 1 | 66* | 25*
COc1cc(CC(=O)OCC(=O)c2ccc(F)cc2)cc(OC)c1OC | · | 0 | · | · | · | · | · | ·
Brc1cc2c(cc1CSc1ncccn1)OCO2 | · | 26 | -21 | 9 | · | · | · | ·
